Assay outcomes: PubChem BioAssay, Broad Institute
FGF22 binding: FGF22 (human) thermal shift binding; Q9HCT0; 340,000 compounds, 1.5% hits; recombinant FGF22 thermal shift, SYPRO orange fluorescence; percent of sucrose octasulfate shift, DMSO zero; AID 651658; activity (Tm shift, normalised), % at 9.99 µM;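 active means mean Tm shift, scaled 0 neutral to 100 positive control, at about 1.3% or above, every replicate too, limit read from the data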
S100A4 inh HTS: S100A4-myosin IIA interaction inhibition. S100A4/TAMRA-MyoIIA peptide fluorescence polarization. 360,000 compounds, 0.14% hits. AID 652163. P26447. inhibition, % at 10.7 µM;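 active means mean inhibition of at least 70% across replicates, with every replicate also reaching that level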
Target sequence (P26447 whole entry, looked up): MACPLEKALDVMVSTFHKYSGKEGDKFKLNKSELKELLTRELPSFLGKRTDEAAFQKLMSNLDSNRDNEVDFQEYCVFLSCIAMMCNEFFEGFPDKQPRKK
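Material: S100A4 monomer protein | Medium: HEPES pH 7.2 with CaCl2, KCl, NaCl, DTT, Triton | Reagent: Labelled myosin peptide probe, 5 nM | Doses: One dose per compound | Times: 5 min incubation before reading | Benchmarks: Neutral control DMSO, positive control TFP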
dFosB act: mouse delta FosB homodimer activation | 340,000 compounds, 0.99% hits | purified delta FosB, TAMRA-CDK5 oligo fluorescence polarization; percent of positive-control signal above neutral wells | AID 493131 | activation, % at 25 µM | P13346;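 active means mean activation above about 17%, with every replicate also reaching it, limit read from the data, passing the limit was not always enough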
Target sequence (P13346 whole entry, looked up): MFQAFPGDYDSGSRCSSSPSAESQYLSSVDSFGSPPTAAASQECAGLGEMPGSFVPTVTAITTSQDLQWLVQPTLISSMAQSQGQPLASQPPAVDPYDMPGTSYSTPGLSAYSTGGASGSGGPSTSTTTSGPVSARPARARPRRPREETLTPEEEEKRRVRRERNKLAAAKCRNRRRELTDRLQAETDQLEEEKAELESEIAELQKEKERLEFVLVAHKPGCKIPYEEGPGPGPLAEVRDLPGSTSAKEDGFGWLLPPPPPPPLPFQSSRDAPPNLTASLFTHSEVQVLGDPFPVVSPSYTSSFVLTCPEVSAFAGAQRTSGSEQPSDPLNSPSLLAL
CFTR F508del cor: CFTR F508del correction in bronchial cells; CFBE cells, YFP halide quenching; stimulated with forskolin plus potentiator P3; % fluorescence drop versus neutral controls; activity (quench increase), % at 7.58 µM; 350,000 compounds, 0.36% hits; AID 720511;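 active means mean added fluorescence quench of at least 8% versus neutral control, with both replicates also reaching 8%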;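 further: cells transiently co-express mutant CFTR-F508del with the halide-sensitive YFP; corrector assay measuring rescue of mutant channel to the surface after 24 h compound exposure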
Each line names hits and unclear results; the compound was inactive in the other large screens. Compounds with a hit are over-represented: about 2.2% of the library has one in this group of screens.

CCCNC(=O)N1C[C@@H]2[C@H](c3ccccc31)[C@@H](CO)N2Cc1ccc(OC)cc1	none (no result: dFosB act)
Cc1noc(C)c1NC(=O)Nc1ccc2c(c1)C(=O)N([C@@H](C)CO)C[C@H](C)[C@@H](CN(C)C(=O)Nc1c(C)noc1C)OCCCC[C@H](C)O2	none (no result: dFosB act)
C/C(=N/NC(=O)c1ccco1)c1cccc(NC(=O)c2ccc(C)s2)c1	FGF22 binding 1.5
Cc1ccc(S(=O)(=O)N(C)C[C@H]2Oc3ccc(NC(=O)Nc4c(C)noc4C)cc3C(=O)N([C@@H](C)CO)C[C@H]2C)cc1	none (no result: dFosB act)
CN(c1ccc(OCCOc2ccccc2Cl)cc1)S(=O)(=O)c1ccccc1	CFTR F508del cor 8.1
Oc1cccc(Nc2nc(-c3ccccc3Cl)nc3ccccc23)c1	FGF22 binding 1.6
Cc1[nH]c2ccccc2c1/C=N\NC(=O)c1ccccc1Cl	FGF22 binding 43 (no result: dFosB act)
COc1ccc(C(=O)CC(=O)c2ccccc2O)cc1OC	FGF22 binding 56.4
CC(C)NC(=O)Nc1ccc2c(c1)C(=O)N([C@H](C)CO)C[C@H](C)[C@H](CN(C)S(=O)(=O)c1cn(C)cn1)OCCCC[C@@H](C)O2	none (no result: dFosB act)
CN(C)c1ccc(-c2sc(Nc3ccccc3)n[n+]2-c2ccc(F)cc2)cc1	none
C[C@H]1CN([C@@H](C)CO)C(=O)CCCn2cc(nn2)CO[C@H]1CN(C)Cc1cccc(C(F)(F)F)c1	none (no result: dFosB act)
CCCNC(=O)CCn1c(-c2ccc(C)cc2)cc(C(=O)OCC)c1C	none (no result: FGF22 binding, S100A4 inh HTS, CFTR F508del cor)
N#CC1c2ccccc2-c2ccccc2N1C(=O)c1ccccc1 (configuration not stated)	CFTR F508del cor 11 (no result: dFosB act)
O=C(c1ccco1)N1CCN(Cc2cc(=O)c(OCc3ccccc3F)co2)CC1	FGF22 binding 66
CCN(C(C)=O)c1cnc(C=NNC(N)=S)c2ccccc12	none
O=S(=O)(NC1CCCCC1Oc1ccccc1)c1ccc(Cl)cc1 (configuration not stated)	FGF22 binding 44
C[C@@H]1CCCCO[C@H](CN(C)CC2CCCCC2)[C@H](C)CN([C@H](C)CO)C(=O)c2cc(NC(=O)CCCN(C)C)ccc2O1	none (no result: FGF22 binding, S100A4 inh HTS, dFosB act)
Cc1sc2nc(CN3CCOCC3)nc(N3CCN(S(=O)(=O)c4ccccc4)CC3)c2c1C	none
CC(C)(C)c1[nH]nc2c1C(c1ccsc1)C(C#N)=C(N)O2 (configuration not stated)	FGF22 binding 43
Cc1ccc(-c2n[nH]c(=S)n2C)cc1	none (no result: FGF22 binding, S100A4 inh HTS, CFTR F508del cor)
O=C(C[C@H]1C[C@@H]2c3cc(NC(=O)c4ccc5c(c4)OCO5)ccc3O[C@@H]2[C@@H](CO)O1)NCC(F)(F)F	none (no result: dFosB act)
CCNC(=O)C[C@H]1CC[C@@H]2[C@H](COC[C@@H](O)CN2C(=O)C2CCOCC2)O1	none (no result: dFosB act)
CCOCCOC(=O)c1[nH]c2c(c1C)C(=O)CC(c1ccc(N(C)C)cc1)C2 (configuration not stated)	none
CC(C)(C)N1NC2(CCCCC2)NC1=S	FGF22 binding 43
CC=Cc1ccc2n(c1=O)C[C@H]1[C@H](CO)[C@@H](C(=O)NCCC)[C@@H]2N1C(=O)C1CC1 (mixture of isomers)	none (no result: dFosB act)
CCOC(=O)Cn1nc(C(F)F)c(Br)c1C	FGF22 binding 44
Cc1nn(C)c2ncc(C(=O)c3cc(F)ccc3O)cc12	none (no result: FGF22 binding, S100A4 inh HTS, CFTR F508del cor)
Cc1cccc(-c2cc(NCCc3cccnc3)n3nccc3n2)c1	FGF22 binding 43 (no result: dFosB act)
C[C@@H]1CN([C@@H](C)CO)C(=O)c2cc(NC(=O)CCC(F)(F)F)ccc2O[C@H]1CN(C)Cc1ccncc1	none (no result: FGF22 binding, S100A4 inh HTS, dFosB act)
C(=N\Nc1ncnc2nc[nH]c12)/c1cccs1	FGF22 binding 43
O=C(N/N=C/c1ccc(OCc2cnc(Cl)s2)cc1)c1ccncc1	FGF22 binding 43.2
Clc1ccc2nc(-c3ccc4c(c3)OCO4)cn2c1	none
C[C@H]1CN([C@@H](C)CO)C(=O)c2cccc(NC(=O)c3ccc(-c4nccs4)cc3)c2O[C@H]1CN(C)C	none (no result: dFosB act)
O=C(Cc1ccc(Cl)cc1)SCc1ccccc1	FGF22 binding 44
